Data on 7 molecules can be found in PMC5384256 (Bioconjugate chemistry, 2015).

For one data set, the system named is p-ERK. Put plainly: Western blot p-ERK, SKBR3 cells. In kind it is cell-based, Human. The note with it: 48 h. In short, it runs like this:
(§1)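 SKBR3 cells (McCoy's) in 6-well plates at ~60% confluence got unlabeled test peptide at 5 or 100 μM. A tyrosine kinase inhibitor positive control was used at 1–1000 nM, alongside 1% DMSO and untreated controls. Cells were harvested at 48 h for Western blot. Antibodies covered total HER2, AKT and ERK1/2, phospho-HER2 (Tyr1248), phospho-AKT (pS473), phospho-ERK1/2 and tubulin.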
In general terms: Immunoblotting shows a protein as a band on a membrane.

Another data set concerns p-HER2. Put plainly: Western blot p-HER2, SKBR3 cells. In kind it is cell-based, Human. The note with it: 48 h. In short, it runs like this:
as §1

The next data set concerns p-AKT. The data set can be described thus: Western blot p-AKT, SKBR3 cells. It counts as cell-based, Human. The note with it: 48 h. In short, it runs like this:
as §1

A further data set has as its system Flo1-HER2 cells. The data set can be described thus: Confocal microscopy of FITC-labeled lead peptides with Flo1-HER2 cells. In kind it is cell-based. To be noted: 10 μM, 4 °C, 1 h, quadruplicate, data log base 2. In short, it runs like this: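 Flo1-HER2 cells (DMEM + G418) and Q-hTERT control cells (Keratinocyte-SFM), ~7500 cells on coverslips, were grown to ~70% confluence and washed with cold PBS. They got 10 μM FITC-labeled peptide for 1 h at 4 °C, were washed 3×, fixed in ice-cold 4% PFA for 10 min and mounted with DAPI. Confocal imaging used a 63× oil objective, in quadruplicate.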

The test system of data set [1] is HER2 in colonic adenomas of CPC;Apc mice. The data set can be described thus: In vivo NIR endoscopic imaging of mouse colonic dysplasia, systemic peptide. To be noted: n = 4, i.v. tail vein, 200 μL of 300 μM. In short, it runs like this: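 Isoflurane-anaesthetized CPC;Apc mice received 200 μL of 300 μM Cy5.5-labeled test peptide via tail vein. NIR endoscopy was done before injection for baseline, then after injection until maximum signal. The adenoma-to-normal intensity ratio came from regions of interest at each time point.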

In data set [2] the test system is HER2 on HT29 cells. The data set can be described thus: Co-localization of peptide and anti-HER2 antibody binding, HT29 cells. It counts as cell-based, Human. To be noted: KSP*-Cy5.5 5 μM, 1 h, 4 °C, then anti-HER2 and AF488 secondary. In short, it runs like this: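 HT29 cells got 5 μM Cy5.5-labeled test peptide first (1 h, 4 °C), at under 10 μM to limit interference with antibody binding. Cells were washed, fixed in 4% PFA for 5 min, then stained with primary anti-HER2 and AF488 secondary. Co-localization was scored as Pearson's correlation coefficient.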

For data set [3], the system named is HER2 on HT29 cells. Put plainly: Confocal fluorescence microscopy, HT29 cells. It counts as cell-based, Human. The note with it: peptides 5 μM, 30 min, 4 °C. In short, it runs like this:
(§2)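 Cells were cultured at 37 °C, 5% CO2 with 10% FBS and 1% pen/strep: HT29 in McCoy's, SW480 in DMEM. After a PBS wash, cells got 5 μM Cy5.5-labeled test or control peptide for 30 min at 4 °C, were washed 3×, fixed in ice-cold 4% PFA for 10 min and mounted with DAPI. Imaging used Cy5.5 and DAPI filters. Intensities were quantified from 3 independent images.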

Data set [4] deals with HER2 overexpressed by mouse colonic dysplasia. The data set can be described thus: Peptide immunofluorescence on mouse colonic adenoma sections. To be noted: 2 μM, 10 min, RT, confocal. In short, it runs like this: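 Serial 5-μm sections of formalin-fixed mouse colonic adenoma were incubated with 2 μM Cy5.5-labeled test or control peptide for 10 min at RT. Sections were washed 3× with PBS and mounted with DAPI for confocal imaging. Adjacent sections were H&E stained.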

The test system of another data set is HER2 on SW480 cells. The data set can be described thus: Confocal fluorescence microscopy, SW480 cells. To be noted: peptides 5 μM, 30 min, 4 °C. It counts as cell-based, Human. In short, it runs like this:
as §2

The subject of data set [5] is HER2 overexpressed by human proximal colonic neoplasia. The data set can be described thus: Peptide immunofluorescence on FFPE human proximal colon specimens. The note with it: KSP*-Cy5.5 5 μM, 10 min, RT. In short, it runs like this:
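FFPE 5-μm sections were deparaffinized, then antigen-retrieved in 10 mM sodium citrate, 0.05% Tween, pH 6.0, at boiling then sub-boiling for 15 min. They were blocked with protein serum for 15 min at RT and stained with 5 μM Cy5.5-labeled test peptide for 10 min at RT. After PBS washes, anti-HER2 was applied overnight at 4 °C. Mean intensity was read from three 20×20 μm² epithelial boxes per image, avoiding saturated regions. Analysis used log2 transform if needed, one-way ANOVA with Tukey comparisons, and Pearson's coefficient for co-localization.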

The test system of data set [6] is HER2 in colonic adenomas of CPC;Apc mice. Put plainly: In vivo NIR endoscopic imaging of mouse colonic dysplasia, topical peptide. The note with it: topical 100 μM, 1.5 mL. In short, it runs like this: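 Cy5.5-labeled peptides, 100 μM in 1.5 mL, were delivered into the colon through the endoscope instrument channel and left 5 min. The colon was rinsed 3× with tap water before NIR imaging with a small animal endoscope. Imaging was repeated 2–3 days later with the control peptide. Target-to-background ratios came from mean ROI intensities.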

Data set [7] deals with HER2 on HT29 cells. The data set can be described thus: Apparent association time constant by flow cytometry. It counts as binding, Human. To be noted: 5 μM KSP*-Cy5.5, 4 °C, 0-60 min, from k = 0.14 min^−1.
Data set [8] relates to HER2 on HT29 cells. The data set can be described thus: siRNA knockdown of HER2, HT29 cells. It counts as cell-based, Human. To be noted: HT29 siCL vs siHER2; confocal; average of 3 images. In short, it runs like this: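 HT29 cells were seeded at 30% confluence in McCoy's 5A with 10% FBS and no antibiotics. Next day they were transfected with HER2-targeting siRNA or a nontargeting pool, and knockdown was confirmed by Western blot. Cy5.5-labeled test peptide and AF488 anti-HER2 binding were imaged confocally, with intensities quantified from 3 independent images.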

The subject of the next data set is dysplastic polyps. To be noted: FITC-labeled, topical application, patients; cited from earlier work.
Data set [9] deals with Human epidermal growth factor receptor 2 (HER2), endogenous on human cells and tissue (human, UniProt P04626 23-1255). Put plainly: flow cytometry on cells.
Setting [10] is: lapatinib 1, 25, 100, 1000 nM, concentration dependent.
Where [11] appears, read: human proximal colon FFPE, n = 30, mean ± sem.

Values joined by “and” are separate entries in the source; they are usually repeats but may differ in a detail not shown here. Equal values may be shown once. Where no end group is shown, it is not given here. Cy5.5 = Cy5.5 fluorophore

As to `CS(=O)(=O)CCNCc1ccc(-c2ccc3ncnc(Nc4ccc(OCc5cccc(F)c5)c(Cl)c4)c3c2)o1` [lapatinib, reference compound], in the data set on p-ERK (setting [10]), the “Expression of p-ERK” value is recorded as “reduced expression”. Further, in the data set with p-HER2 (setting [10]), the “Expression of p-HER2” value was “reduced expression”. In the data set with p-AKT (setting [10]), the “Expression of p-AKT” value is “reduced expression”.

Take KSPNPRF: in the data set on Flo1-HER2 cells, the “Mean fluorescence intensity (rank among top 5 peptides)” value is listed as “highest mean fluorescence intensity”.

In the case of KSPNPRF [KSP*-Cy5.5], the “Time of peak T/B ratio (mean intensity)” value in data set [1] is on record as 100 min. In addition, the “Co-localization with anti-HER2-AF488, Pearson's coefficient” value in the data set on HER2 on HT29 cells [2] stood at 0.74. For the same molecule, the “Binding to cell surface” value in the data set on HER2 on HT29 cells [3] is reported as “binds to the surface”. For the same molecule, the “Staining of normal colon” value in [4] was “Minimal staining”. The “Binding to cell surface” value with HER2 on SW480 cells is recorded as “binds to the surface”. For the same molecule, the “Co-localization with anti-HER2-AF488, Pearson's correlation coefficient” value in [5] (human colonic dysplasia, then anti-HER2) is on record as 0.50. For the same molecule, the “Mean fluorescence intensity, hyperplastic polyps” value in data set [5] (human proximal colon FFPE, n = 12, mean ± sem) was 0.12 ± 0.08. For the same molecule, in [5] (human proximal colon FFPE, n = 13, mean ± sem), the “Mean fluorescence intensity, sessile serrated adenomas” value was found to be 6.07 ± 0.73. Moreover, in data set [5] (setting [11]), the “Mean fluorescence intensity, normal” value worked out at 2.72 ± 0.31 and the “Mean fluorescence intensity, sporadic adenomas” value is 11.9 ± 0.61. In data set [6], the “NIR fluorescence at flat adenoma” value is given as “increased intensity with visible crypt-like structures” and the “NIR fluorescence at polypoid adenoma” value is “increased intensity”. Further, the “Apparent association time constant, as time” value in the data set on HER2 on HT29 cells [7] is 7.1 min and 7.14 min. The “Binding to siCL treated control cells compared to siHER2 knockdown cells” value in the data set with HER2 on HT29 cells [8] is “significantly greater”.

KSPNPRF [KSP*]: the “Phosphorylation of ERK (p-ERK)” value in the data set on p-ERK (KSP* 5 and 100 μM) was “no change”. For the same molecule, in the data set on p-HER2 (KSP* 5 and 100 μM, Tyr1248), the “Phosphorylation of HER2 (p-HER2)” value is “no change”. The “Phosphorylation of AKT (p-AKT)” value in the data set on p-AKT (KSP* 5 and 100 μM, pS473) is given as “no change”. Besides, in the data set with HER2 on HT29 cells [7], the “Apparent association time constant, as time” value was 7.1 min.

Turning to PPSNFKR [PPS*-Cy5.5], the “Binding to cell surface” value in the data set with HER2 on HT29 cells [3] was “minimal binding”. Further, the “Staining of normal colon” value in data set [4] is given as “Minimal staining”. For the same molecule, in the data set with HER2 on SW480 cells, the “Binding to cell surface” value is “minimal binding”. Also, in [6], the “NIR fluorescence at flat adenoma” value is on record as “minimal signal” and the “NIR fluorescence at polypoid adenoma” value is reported as “minimal signal”.

Regarding VRPMPLQ, in the data set with dysplastic polyps, the “Binding in vivo on dysplastic polyps” value is “specific binding was validated”.

KSPNPRFGGGSK(Cy5.5)-NH2 [KSP*-Cy5.5 (KSPNPRF peptide labeled with Cy5.5 via a GGGSK linker)] came in with a dissociation constant (Kd) in data set [9] of 21 nM.

A word on the Kd: it is the equilibrium constant for the complex coming apart. A low value points to tighter binding.
